{
  "source": "ChEMBL document CHEMBL1671691",
  "about": "(Antimicrob Agents Chemother, 2010)",
  "key": {"Influenza A virus [1]": {"test_system": "Influenza A virus", "test": "Antiviral activity against adamantane-, zanamivir-susceptible oseltamivir-resistant Influenza A virus (A/New Jersey/15/2007(H1N1)) harboring neuraminidase H274Y mutant infected in MDCK cells assessed as inhibition of viral replication after 3 days by microscopic analysis using crystal violet stain", "format": "functional, organism-based", "method_in_brief": "(§1)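 Confluent MDCK-ATCC monolayers infected with virus diluted to give 15–45 plaques/well. Adsorption 1 h at 37°C without drug, then washed. Overlaid with 0.8% agarose in MEM containing drug plus TPCK-trypsin: 3 μg/ml for seasonal viruses, 2 μg/ml for 2009 A(H1N1). Incubated 3 days at 37°C, 5% CO2. Ethanol-fixed, crystal violet-stained, plaques counted. EC50 by curve fit; duplicates on three occasions, mean ± SD.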"}, "Influenza A virus [2]": {"test_system": "Influenza A virus", "test": "Antiviral activity against adamantane-, zanamivir-susceptible oseltamivir-resistant Influenza A virus (A/Washington/10/2008(H1N1)) harboring M2 S31N mutant infected in MDCK cells assessed as inhibition of viral replication after 3 days by microscopic analysis using crystal violet stain", "format": "functional, organism-based", "method_in_brief": "as §1"}, "Influenza A virus [3]": {"test_system": "Influenza A virus", "test": "Antiviral activity against Influenza A virus (A/Washington/29/2009(H1N1)) harboring neuraminidase H275Y mutant infected in MDCK cells from ATCC assessed as inhibition of viral replication after 3 days by microscopic analysis using crystal violet stain", "format": "functional", "method_in_brief": "as §1"}, "Influenza A virus [4]": {"test_system": "Influenza A virus", "test": "Antiviral activity against Influenza A virus (A/Washington/29/2009(H1N1)) harboring neuraminidase H275Y mutant infected in MDCK cells from Mill Hill assessed as inhibition of viral replication after 3 days by microscopic analysis using crystal violet stain", "format": "functional"}, "Influenza A virus [5]": {"test_system": "Influenza A virus", "test": "(§2) Antiviral activity against oseltamivir-susceptible zanamivir-, adamantane-resistant Influenza A virus (A/Luhansk/18/2008(H1N1)) harboring neuraminidase H274Y mutant and M2 G34E mutant infected in MDCK cells assessed as inhibition of viral replication after 3 days by microscopic analysis using crystal violet stain", "format": "functional, organism-based"}, "Influenza A virus [6]": {"test_system": "Influenza A virus", "test": "Antiviral activity against adamantane-resistant zanamivir-,oseltamivir-susceptible Influenza A virus (A/Massachusetts/03/2009(H3N2)) harboring M2 S31N mutant infected in MDCK cells assessed as inhibition of viral replication after 3 days by microscopic analysis using crystal violet stain", "format": "functional, organism-based", "method_in_brief": "as §1"}, "Influenza A virus [7]": {"test_system": "Influenza A virus", "test": "Antiviral activity against adamantane-resistant zanamivir-,oseltamivir-susceptible Influenza A virus (A/Washington/01/2007(H3N2)) harboring M2 S31N mutant infected in MDCK cells assessed as inhibition of viral replication after 3 days by microscopic analysis using crystal violet stain", "format": "functional, organism-based", "method_in_brief": "as §1"}, "Influenza A virus [8]": {"test_system": "Influenza A virus", "test": "(§3) Antiviral activity against adamantane-resistant zanamivir-,oseltamivir-susceptible Influenza A virus (A/pdm/Mexico/4604/2009(H1N1)) harboring M2 V28I, S31N mutant infected in MDCK cells assessed as determination of viral titer in cell culture at 128 uM after 24 hrs by immunofluorescence assay", "format": "functional, organism-based", "details": "Influenza A virus (A/Mexico/4604/2009(H1N1))", "method_in_brief": "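MDCK cells (ATCC or Mill Hill) infected with 2009 pandemic H1N1 at MOI ~0.01, 1 h adsorption at 4°C, washed. DMEM with 2 μg/ml TPCK-trypsin plus drug for 24 h at 37°C. Supernatants titrated on MDCK cells by focus formation: methanol/acetic acid fixation, anti-nucleoprotein MAbs, FITC secondary, foci counted. Titre as log10 FFU per 100 μl; detection limit <10 FFU; quadruplicate wells.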"}, "Influenza A virus [9]": {"test_system": "Influenza A virus", "test": "Antiviral activity against Influenza A virus (A/Illinois/10/2009(H1N1)) harboring neuraminidase H275Y mutant infected in MDCK cells from ATCC assessed as inhibition of viral replication after 3 days by microscopic analysis using crystal violet stain", "format": "functional", "method_in_brief": "as §1"}, "Influenza A virus [10]": {"test_system": "Influenza A virus", "test": "Antiviral activity against adamantane-susceptible zanamivir-, oseltamivir-resistant Influenza A virus (A/Santiago/5248/2008(H1N1)) harboring neuraminidase D198E mutant infected in MDCK cells assessed as inhibition of viral replication after 3 days by microscopic analysis using crystal violet stain", "format": "functional, organism-based"}, "Influenza A virus [11]": {"test_system": "Influenza A virus", "test": "Antiviral activity against adamantane-, zanamivir-susceptible oseltamivir-resistant Influenza A virus (A/Georgia/20/2006(H1N1)) harboring neuraminidase H274Y mutant infected in MDCK cells assessed as inhibition of viral replication after 3 days by microscopic analysis using crystal violet stain", "format": "functional, organism-based", "method_in_brief": "as §1"}, "Influenza A virus [12]": {"test_system": "Influenza A virus", "test": "microbe, parasite or virus in culture", "details": "(A/Wuhan/395/1995-like (H3N2)), MDCK, 72 h"}, "Influenza A virus [13]": {"test_system": "Influenza A virus", "test": "Antiviral activity against adamantane-susceptible zanamivir-, oseltamivir-resistant Influenza A virus (A/Brazil/1633/2008(H1N1)) harboring neuraminidase Q136K mutant infected in MDCK cells assessed as inhibition of viral replication after 3 days by microscopic analysis using crystal violet stain", "format": "functional, organism-based"}, "Influenza A virus [14]": {"test_system": "Influenza A virus", "test": "Antiviral activity against Influenza A virus (A/Illinois/10/2009(H1N1)) harboring neuraminidase H275Y mutant infected in MDCK cells from ATCC assessed as log reduction in viral titer at 1.6 uM after 24 hrs by immunofluorescent assay", "format": "functional", "method_in_brief": "(§4)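 Yield reduction in MDCK-ATCC or MDCK-Mill Hill cells infected at MOI ∼0.01. Adsorption 1 h at 4°C, washed, then DMEM with 2 μg/ml TPCK-trypsin and drug. At 24 h, supernatants were titrated by immunofluorescent focus assay on MDCK cells with anti-NP monoclonals and FITC secondary. Titres as log10 FFU per 100 μl; detection limit <10 FFU. Quadruplicate, mean ± SD.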"}, "Influenza A virus [15]": {"test_system": "Influenza A virus", "test": "Antiviral activity against Influenza A virus (A/Washington/29/2009(H1N1)) harboring neuraminidase H275Y mutant infected in MDCK cells from Mill Hill assessed as log reduction in viral titer at 1.6 uM after 24 hrs by immunofluorescent assay", "format": "functional", "method_in_brief": "as §4"}, "Influenza A virus [16]": {"test_system": "Influenza A virus", "test": "Antiviral activity against Influenza A virus (A/Washington/29/2009(H1N1)) harboring neuraminidase H275Y mutant infected in MDCK cells from ATCC assessed as log reduction in viral titer at 1.6 uM after 24 hrs by immunofluorescent assay", "format": "functional", "method_in_brief": "as §4"}, "Influenza A virus [17]": {"test_system": "Influenza A virus", "test": "as §2, with “(A/pdm/Illinois/10/2009(H1N1))” for “(A/Luhansk/18/2008(H1N1))”, “harboring M2 V28I, S31N mutant and” for “harboring”, “H274Y” for “H274Y mutant and M2 G34E”", "format": "functional, organism-based, (A/Illinois/10/2009(H1N1))"}, "Influenza A virus [18]": {"test_system": "Influenza A virus", "test": "as §3, with “against 0.001 MOI” for “against”, “1.6” for “128”", "format": "functional, organism-based", "details": "Influenza A virus (A/Mexico/4604/2009(H1N1))", "method_in_brief": "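Focus inhibition assay: confluent MDCK monolayers infected at MOI ∼0.001–0.1. Adsorption 1 h at 4°C, washed twice, then DMEM with 2 μg/ml TPCK-trypsin and drug for 24 h at 37°C. Cells fixed in methanol/acetic acid at −20°C, immunostained with anti-NP monoclonals and FITC secondary, and foci counted. Supernatants also titrated by focus assay. Quadruplicate on two occasions.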"}, "Influenza A virus [19]": {"test_system": "Influenza A virus", "test": "as §2, with “(A/Texas/12/2007 (clone)(H3N2))” for “(A/Luhansk/18/2008(H1N1))”, “E119V” for “H274Y”, “and harboring” for “and”, “S31N” for “G34E”", "format": "functional, organism-based, Influenza A virus (A/Texas/12/2007(H3N2))", "method_in_brief": "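MDCK-ATCC confluent monolayers infected with pretitrated virus (15–45 plaques per well), 1 h adsorption at 37°C, 5% CO2, without drug. Inoculum removed, PBS wash, then 0.8% agarose overlay in MEM with drug and 3 μg/ml TPCK-trypsin. 3 days at 37°C, ethanol fixation, crystal violet stain, plaques counted. EC50 by curve fit, mean of three experiments in duplicate ± SD.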"}},
  "note": "Active and inactive are the calls of the source. The rule behind the calls is not given here.",
  "data": [
    {"molecule": "NC(=O)c1nc(F)cnc1O", "note": "[FAVIPIRAVIR]", "values": [
      {"measurement": "EC50", "setting": "Influenza A virus [1]", "result": 4.9, "unit": "µM"},
      {"measurement": "EC50", "setting": "Influenza A virus [2]", "result": 3.25, "unit": "µM"},
      {"measurement": "log10FFU", "setting": "Influenza A virus [3]", "result": 0.78},
      {"measurement": "log10FFU", "setting": "Influenza A virus [4]", "result": 6.32},
      {"measurement": "EC50", "setting": "Influenza A virus [5]", "result": 2.93, "unit": "µM"},
      {"measurement": "EC50", "setting": "Influenza A virus [6]", "result": 4.2, "unit": "µM"},
      {"measurement": "EC50", "setting": "Influenza A virus [7]", "result": 4.46, "unit": "µM"},
      {"measurement": "Activity", "setting": "Influenza A virus [8]", "result": "Active"},
      {"measurement": "log10FFU", "setting": "Influenza A virus [9]", "result": 4.21},
      {"measurement": "EC50", "setting": "Influenza A virus [10]", "result": 4.7, "unit": "µM"},
      {"measurement": "EC50", "setting": "Influenza A virus [11]", "result": 2.55, "unit": "µM"},
      {"measurement": "EC50", "setting": "Influenza A virus [12]", "result": 5.99, "unit": "µM"},
      {"measurement": "EC50", "setting": "Influenza A virus [13]", "result": 0.83, "unit": "µM"},
      {"measurement": "log10FFU", "setting": "Influenza A virus [14]", "result": 4.9},
      {"measurement": "log10FFU", "setting": "Influenza A virus [15]", "result": 5.4},
      {"measurement": "log10FFU", "setting": "Influenza A virus [16]", "result": 4.2},
      {"measurement": "EC50", "setting": "Influenza A virus [17]", "result": 22.5, "unit": "µM"},
      {"measurement": "Activity", "setting": "Influenza A virus [18]", "result": "Active"},
      {"measurement": "EC50", "setting": "Influenza A virus [19]", "result": 5.22, "unit": "µM"}
    ]}
  ]
}
